From ChEMBL document CHEMBL1126319, “Synthesis, antiproliferative, and antiviral activity of certain 4-aminopyrrolo[2,3-d]pyridazine nucleosides: an entry into a novel series of adenosine analogues” (J Med Chem, 1992)

Experiments:
[1] = Cytotoxicity of compound was determined visually in human diploid fibroblasts (HFF).
In short: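 HFF cells are grown in MEM(E) with 10% FBS. Drug-induced cytopathology in uninfected cells of the HCMV plaque assay is scored 0 to 4+ at 35- and 60-fold magnification on the day of plaque staining. IC50 comes from regression against log concentration.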

Homo sapiens [2] = organism: Homo sapiens; assay: In vitro antiproliferative effect against growth rate of H. Ep.2 cells at 100 uM concentration; assay type: functional
In short: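 H.Ep.2 cells receive compound at 100 μM. Growth is read by crystal violet A560-570 at days 0, 2 and 5 and expressed as growth rate, the slope of semilog cell number versus time as a percent of control.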

Human alphaherpesvirus 1 = assay: Concentration required to decrease the growth rate to 50% of control was evaluated against HSV-1 by using enzyme immunoassay.
Human betaherpesvirus 5 [3] = assay: Concentration required to decrease the growth rate to 50% of control was evaluated against HCMV by using plaque reduction assay.; assay type: functional, organism-based
In short: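 HFF monolayers infected with about 50 PFU of HCMV Towne strain (plaque-purified P0 isolate) in a 0.2 mL inoculum. Compounds are dissolved in the overlay medium and plaques are counted. Percent inhibition is regressed linearly against log concentration to give the IC50. Acyclovir or ganciclovir serves as positive control. Values are averages of two to seven experiments.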

L1210 [4] = assay: In vitro antiproliferative effect against growth rate of L1210 cells at 100 uM concentration; assay type: functional, Mus musculus
In short: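 L1210 cells are held in static suspension in Fischer's medium with compound at 100 μM. Cell counts are taken at 0, 48 and 96 h. Growth rate is the semilog slope versus time as a percent of control.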

Human betaherpesvirus 5 [5] = assay: Concentration required to decrease the growth rate to 50% of control was evaluated against HCMV by using yield reduction assay.; assay type: functional
L1210 [6] = assay: Concentration required to decrease the growth rate to 50% of control was evaluated by determining their ability to inhibit growth of L1210 cells in vitro.; assay type: functional, cell-based; details: Mus musculus
In short: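 L1210 cells are grown in static suspension in Fischer's medium. Cell number is counted at 0, 48 and 96 h across a range of compound concentrations. Growth rate is the semilog slope as a percent of control; the 48–96 h rate is used if growth slowed. IC50 is the concentration giving 50% of control growth rate.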

KB = assay: Cytotoxicity of compound was determined by assaying cell growth in human neoplastic cell line(KB).; assay type: functional, cell-based
In short: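 KB cells (human epidermoid oral carcinoma) are grown in MEM(H) with 5% FBS. Growth is measured spectrophotometrically by crystal violet staining two days after drug treatment. IC50 comes from linear regression of percent inhibition against log concentration.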

Homo sapiens [7] = organism: Homo sapiens; assay: Concentration required to decrease the growth rate to 50% of control was evaluated by determining their ability to inhibit growth of H.Ep.2 cells in vitro.; assay type: functional, cell-based; details: HEp-2
In short: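 H.Ep.2 cells are grown in MEM (Earle's salts) with 15% bovine calf serum under 5% CO2, and 2000 cells/well are plated in MEM with 5% serum. Compounds are added 1 day later. Growth is read by crystal violet staining (A560-570) at days 0, 2 and 5 after addition. Growth rate is Td(control)/Td(treated), and IC50 is the concentration halving growth rate.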

Structure (SMILES)	IC50 [1]	Control (Homo sapiens [2])	IC50 (Human alphaherpesvirus 1)	IC50 (Human betaherpesvirus 5 [3])	Control (L1210 [4])	IC90 (Human betaherpesvirus 5 [5])	IC50 (L1210 [6])	Of control (Homo sapiens [2])	IC50 (KB)	IC50 (Homo sapiens [7])
Nc1nncc2c1ccn2C1O[C@H](CO)[C@@H](O)[C@H]1O (stereo partly drawn)	> 100 µM	93%	> 100 µM	> 100 µM	100%	–	–	–	–	–
Nc1nncc2c1c(Br)cn2C1O[C@H](CO)[C@@H](O)[C@H]1O (stereo partly drawn)	100 µM	–	30 µM	90 µM	9%	2.2 µM	24 µM	6%	12 µM	5.2 µM
Nc1nc2c(ncn2COCCO)c(=O)[nH]1 [ACYCLOVIR]	> 100 µM	–	3.4 µM	–	–	90 µM	–	–	> 100 µM	–
Nc1ncnc2c1ccn2[C@@H]1O[C@H](CO)[C@@H](O)[C@H]1O [TUBERCIDIN]	0.4 µM	–	–	–	0%	–	–	0%	1 µM	0.06 µM
Nc1nc2c(ncn2COC(CO)CO)c(=O)[nH]1 [GANCICLOVIR]	> 100 µM	–	–	8.4 µM	–	1.8 µM	–	–	> 100 µM	–
Nc1nncc2c1ccn2C1O[C@H](CO)[C@@H](O)[C@@H]1O (stereo partly drawn)	> 100 µM	–	> 100 µM	> 100 µM	88%	–	> 100 µM	–	–	–
Nc1ncnc2c1c(Br)cn2[C@@H]1O[C@H](CO)[C@@H](O)[C@H]1O	1.2 µM	–	4 µM	0.6 µM	9%	3.5 µM	–	–	3 µM	–
